Screening results from PubChem.
HSP90 inh: inhibitors of HSP90 luciferase refolding in rabbit reticulocyte lysate; luciferase refolding luminescence, 3 h; inhibition, % at 5.6 µM; 290,000 tested, 0.91% active; AID 1789;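 active = inhibition above the screen-wide mean plus 3 SD, computed separately per campaign, cut at about 16% in these data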;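 also: 0% = DMSO wells and 100% = 60 µM geldanamycin wells; inhibitors lower the luminescence because luciferase stays unfolded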
HSF1 activator: increases HSF-1 driven luciferase reporter signal; NIH3T3-HGL HSF-1 luciferase reporter, MG132, 8 h; 100% = twice DMSO control signal; activation, % at 9 µM; 300,000 tested, 1.7% active;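 active = mean replicate activation of at least 50% with a set share of replicates each reaching 50%; inconclusive = only one of those two conditions met; inactive = mean below 50% and too few replicates reaching it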;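 also: 0% = median of the neutral control wells and 100% = twice that signal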
HSF1 inhib: HSF1 inhibition | 300,000 tested, 0.77% active | activity change, negative = inhibition, % at 7.5 µM (by protocol) | NIH3T3-HGL HSE-luciferase, MG132-induced, luminescence 8 h; hits give low values;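 active = more than half of replicate wells show activity change below -50%, luminescence cut by over half; inconclusive = some wells, but at most half, below -50%; inactive = no replicate well below -50%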;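 also: luciferase reports HSF-1 transcriptional activity via heat shock element; 0% = median of DMSO wells and -100% = zero luminescence signal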
NS3 helicase inh: inhibitors of Hepatitis C virus NS3 helicase; NS3 helicase DNA unwinding, Cy5 molecular beacon fluorescence; inhibition, % at 10.9 µM; 290,000 tested, 0.56% active;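 active = inhibition above the mean of all tested compounds plus 3 SD, set per campaign, cut at about 35% in these data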;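 also: 0% = DMSO wells and 100% = thioflavine S control wells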
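Compound dosing – single dose, 10.9 µM nominal final, DMSO 0.8% final · System – NS3 helicase fragment of HCV · Buffer or medium – MOPS pH 6.5, MgCl2, DTT, Tween20, BSA · Signal – Cy5 beacon fluorescence read at start and 1 h · Also added – annealed dual-labelled DNA beacon duplex, ATP-started · Schedule – 1 h at 25 °C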
FID counter: displaces DNA intercalator in HCV helicase counter-screen. DNA fluorescent intercalator displacement, fluorescence. inhibition, % at 7.9 µM. 290,000 tested, 0.17% active; in the data active = inhibition above about 37%;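 also: 0% = vehicle and 100% = reference compound; higher means more ethidium bromide displaced from hairpin DNA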
core dimer inh: blocks dimerization of HCV core protein. TR-FRET GST/Flag-core106 dimerization, 1536-well. inhibition, % at 5 µM. 300,000 tested, 0.33% active;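 active = inhibition above the mean of all tested compounds plus 3 SD, set per screening campaign, cut at about 45% in these data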
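Assay system – GST-tagged and Flag-tagged HCV core protein residues 1-106 · Quantity – core106 proteins, GST 13.5 nM and Flag 17 nM · Benchmarks – unlabelled core106 and no-GST-core106 wells · Read-out basis – percent inhibition of core106 dimerization signal · Detection – time-resolved FRET, ex 340 nm, em 617 and 671 nm · Schedule – 4 h at 22.5 °C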
Active calls of the source: *; u = inconclusive; x = not tested or not shown. Compounds with a hit are over-represented: about 3.9% of the library has one in this group of screens.

SMILES | HSP90 inh | HSF1 activator | HSF1 inhib | NS3 helicase inh | FID counter | core dimer inh
O=c1oc(-c2ccccc2)nc2sc3c(c12)CCC3 | 0 | -27 | -3 | 4 | 5 | 59*
CCOc1cc(CNc2ccc3c(c2)OCCO3)cc(Br)c1OCC | 16* | -85 | -82* | -3 | 3 | -1
Cc1sc2nc(CSc3nc4ccccc4c(=O)n3CCCN3CCOCC3)[nH]c(=O)c2c1C | -3 | 61* | 41 | -8 | -7 | 16
COc1ccc(/C=N/Nc2ncc(-c3ccccc3)cn2)c(OC)c1 | -2 | 4 | -1 | 1 | -11 | -1
O=C(N/N=C/C(Br)=C\c1ccccc1)c1ccco1 | -1 | 108* | 110 | 2 | -14 | -1
CCN(Cc1ccccc1)C(=S)NC(=O)c1ccccc1Br | 0 | -1 | 1 | -2 | -16 | 4
O=C(Cn1cc(C(=O)C2CC2)c2ccccc21)NCc1ccc2c(c1)OCO2 | -1 | 2 | 7 | -26 | -12 | -2
CCc1nnc2n1N=C(c1ccc(-c3cc(Cl)ccc3Cl)o1)CS2 | 2 | 25 | 1 | 9 | -3 | 61*
Cc1ccc2[nH]c(O)c(N=O)c2c1 | 4 | 6 | 9 | 14 | -1 | -1
Cc1cc(CN2CCCCC2)oc1C(=O)O | -3 | x | x | -2 | 5 | 0
O=C(/C=C/c1ccccc1)n1cnnc1SC/C=C/c1ccccc1 | -6 | 9 | 0 | -8 | -4 | -6
CCOc1ccc(NC(=O)Nc2ccc3nsnc3c2)cc1 | 2 | -2 | 3 | 4 | 8 | -3
COc1cc(C2NC(=O)NC(C)=C2C(=O)OCC2CCCO2)cc(OC)c1OC (stereo unspecified) | 4 | 8 | -2 | -2 | -7 | 2
CCc1nn(C(CC)C(=O)NCc2cccc(OC)c2)c(=O)c2cc3occc3n12 (stereo unspecified) | -4 | 7 | -1 | 13 | -35 | 1
CCn1nc(C)c(CN2CCCCC2C(=O)Nc2ccc(Oc3cccnc3)cc2)c1C (stereo unspecified) | -5 | -11 | -4 | -4 | 0 | -7
NS(=O)(=O)c1ccc(Oc2ccc(S(N)(=O)=O)cc2)cc1 | 2 | 2 | 5 | 8 | 14 | -5
Cc1onc(-c2ccccc2)c1C(=O)O/N=C(\N)c1ccc([N+](=O)[O-])o1 | 2 | u | 27 | -8 | 1 | -2
Cc1ccc2[nH]c3c(c2c1)CNCC3 | 1 | -4 | -10 | -9 | 0 | 8
CCC(=O)N(CCC(c1ccco1)c1ccccc1OC)Cc1cccs1 (stereo unspecified) | 2 | -82 | -75* | 12 | -30 | 9
CC(=O)/C(=N/Nc1ccc([N+](=O)[O-])cc1)N1CCCc2ccccc21 | 5 | 21 | 5 | -7 | 2 | 6
O=C(c1ccc(-c2ccccc2)cc1)N1CCN(c2ncccn2)CC1 | 1 | x | x | -10 | -33 | 9
Cc1ccc(O)c(NC(=O)c2noc(C(C)C)c2[N+](=O)[O-])c1 | -4 | 73* | 55 | -13 | 4 | -3
O=c1c(Cl)c(O)c2cccc3c4ccccc4n1c23 | -2 | 79* | 84 | 5 | -4 | 14
CCCCNC(=O)c1ccc(CS(=O)(=O)c2ccc(OC)cc2)o1 | -4 | 1 | -1 | -2 | -9 | -7
Cc1cc(C)c(OCC(=O)N/N=C/c2ccc3c(c2)OCO3)c(C)c1 | -1 | -12 | -5 | 6 | -12 | 2
SMILES | HSP90 inh | HSF1 activator | HSF1 inhib | NS3 helicase inh | FID counter | core dimer inh
Cc1cccc(NC(=O)c2ccc(COc3ccc4ccccc4c3)o2)n1 | 9 | 68* | 51 | -11 | -14 | 4
O=C1CC(NNc2ccccc2)C(=O)N1c1ccccc1 (stereo unspecified) | -1 | 63* | 15 | 23 | -16 | -1
Cc1ccc(S(=O)(=O)c2nc(S(=O)(=O)c3ccc(C)cc3)c(N3CCN(CCO)CC3)s2)cc1 | 0 | 57* | 10 | -64 | 11 | -5
CCCCN1/C(=C/c2ccc3ccccc3[n+]2CC)Sc2ccccc21 | -1 | 57* | 11 | -58 | 4 | x
COc1ccc2c(COC(=O)CCS(=O)(=O)c3ccc(C)cc3)cc(=O)oc2c1 | x | -79 | -73* | x | x | 16
Nc1nc(Nc2cccc(F)c2)nc2ccccc12 | 0 | 56* | 36 | -19 | 13 | -3
O=c1c(-c2cnn(-c3ccccc3)c2)coc2cc(O)ccc12 | -2 | 94* | 73 | 5 | 3 | 5
O=C1C=C(c2ccccc2)C[C@H](c2cccs2)[C@H]1n1nnc([N+](=O)[O-])n1 | -1 | -5 | -7 | 5 | -1 | 42
CN(/C(=N/S(=O)(=O)c1ccccc1)c1ccccc1)S(=O)(=O)c1ccccc1 | -2 | 9 | 0 | -7 | -1 | -1
Oc1ccc(/C(Cc2ccc3ccccc3n2)=N\Nc2ccccc2)c(O)c1 | -2 | 29 | 16 | 7 | -16 | 5
O=C(O)c1cn(Cc2ccccn2)c(=O)c2ccccc12 | -2 | 0 | 5 | 7 | 0 | -12
N/C(=N\OC(=O)c1cccs1)c1ccc(Cl)cc1 | -5 | 60* | 16 | 17 | -7 | 1
CCC(NC(=S)NCc1ccccc1)C(=O)O (stereo unspecified) | -2 | -67 | -60* | 2 | 0 | 1
CCOC(=O)c1c(-c2ccco2)csc1NC(=O)CSc1nnc(N)s1 | 4 | 16 | 14 | 32 | -9 | 48*
CCOC(=O)c1c(N)sc2c(NC(C)=O)cccc12 | -4 | -3 | -6 | 1 | 2 | 3
CCOC(=O)c1c(-c2ccc(C)o2)csc1NC(=O)CSc1nncs1 | 1 | 95* | 80 | 11 | -12 | 13
CCc1nnc(NC(=O)CSc2ccc(-c3nc4ccc(C)cc4[nH]3)cn2)s1 | -1 | 68* | 26 | -7 | 0 | 9
C=CCn1c(SCc2nc3ccccc3c(=O)[nH]2)nnc1-c1cc2cc(Cl)ccc2o1 | 4 | 30 | 11 | 6 | 1 | 6
CN(N=Nc1ccc([N+](=O)[O-])cc1)c1ccccc1 | -4 | 74* | 44 | -3 | -11 | 8
Cn1cc(C(=O)NCN2CCCCC2)c2ccccc21 | 3 | -4 | -2 | 2 | -3 | 1
Nc1c(SCCC(=O)O)ccc2c1C(=O)c1ccccc1C2=O | 0 | -9 | 5 | 22 | -33 | -79
COC(=O)Nc1ccc2c(c1)N(C(=O)CCN1CCN3CCCC3C1)c1ccccc1S2 (stereo unspecified) | 4 | 48 | 25 | -52 | 39* | -3
C/C(=N\Nc1nccnc1Cl)c1ccc([N+](=O)[O-])cc1 | 3 | 4 | 5 | -3 | -1 | -2
CC(C)OC(=O)Cn1cnc2ccc(Br)cc2c1=O | -4 | 31 | 9 | 5 | 2 | -7
COc1ccc(-c2nc(CN3CCN(Cc4cccc(Cl)c4)CC3)c(C)o2)cc1 | 5 | 15 | -5 | -38 | -6 | 6
